From ChEMBL document CHEMBL3525937, “Drug efflux transporter multidrug resistance-associated protein 5 affects sensitivity of pancreatic cancer cell lines to the nucleoside anticancer drug 5-fluorouracil” (Drug Metab Dispos, 2011) come the findings set out here.

A short description of data set [1]: Cytotoxicity against human Patu-S cells by crystal violet staining. It counts as functional, cell-based. In a few lines:
(§1)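 Cells plated at 5000–10,000 per well and left 24 h, then exposed to drug in medium for the set time at 37°C, 5% CO2. Washed with PBS, fixed 15 min in 4% paraformaldehyde and stained 5 min with 0.5% crystal violet in methanol. Lysed in 1% SDS, OD read at 570 nm with untreated cells as 100%. IC50 fitted by nonlinear sigmoidal regression over at least five concentrations, each in triplicate; three independent experiments.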

Data set [2] in a line: Cytotoxicity against human T3M4 cells by crystal violet staining. It counts as functional, cell-based. Put shortly: as §1
A short description of data set [3]: Cytotoxicity against human PANC1 cells by crystal violet staining. In kind it is functional, cell-based. The note with it: PANC-1. Put shortly:
as §1

The next data set has as its system DAN-G. The experiment in a line: Cytotoxicity against human DAN-G cells by crystal violet staining. In kind it is functional, cell-based. Put shortly:
as §1

A short description of data set [4]: Cytotoxicity against human Patu-02 cells by crystal violet staining. It counts as functional, cell-based. Put shortly:
as §1

Data set [5] in a line: Cytotoxicity against human Aspc-1 cells by crystal violet staining. The following applies: ASPC1. It counts as functional, cell-based. Put shortly:
as §1

Data set [6] in a line: Cytotoxicity against human Patu-T cells by crystal violet staining. The following applies: PaTu 8988t. It counts as functional, cell-based. Put shortly: as §1
Data set [7] in a line: Cytotoxicity against human Colo-357 cells by crystal violet staining. It counts as functional, cell-based. The following applies: COLO357. Put shortly: as §1
The next data set relates to COLO357. Briefly: Cytotoxicity against human Colo-357 cells expressing MRP5 assessed as cell killing after 48 hrs using propidium iodide staining by cytofluorometric analysis. In kind it is functional, cell-based. Put shortly: (§2)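 Colo-357 cells stably transfected with pcDNA3.1/hygro-MRP5 or empty vector were cultured with 5-FU (1–33 M) for 48 h. Cells were harvested, stained with 2 g/ml propidium iodide in PBS for 5 min at 4°C in the dark, and PI uptake was read by flow cytometry (10,000 cells, debris gated out). Values are the percentage of dead cells from three assays in triplicate.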

The nature of data set [8]: Cytotoxicity against human Patu-02 cells assessed as increase of cell death at 33 uM after 48 hrs using propidium iodide staining by cytofluorometric analysis. In kind it is functional. Put shortly:
(§3)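 Patu-02 cells stably transfected with an MRP5 siRNA expression vector or empty vector (hygromycin B selected, single-cell cloned, RT-PCR screened) were exposed to 5-FU (3.3–100 M) for 48 h. Cell death was measured as PI uptake (2 g/ml, 5 min, 4°C, dark) by flow cytometry on 10,000 gated cells. Three assays were run in triplicate.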

Data set [9] in a line: Cytotoxicity against human Patu-02 cells assessed as increase of cell death at 3.3 uM after 48 hrs using propidium iodide staining by cytofluorometric analysis. It counts as functional. In a few lines: as §3
Data set [10] concerns MRP5. The experiment in a line: Induction of MRP5 expression in human Patu-T cells after 6 months by RT-PCR analysis relative to control. The note with it: read-out: FC. In kind it is cell-based, PaTu 8988t. In a few lines:
(§4)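 Patu-8988T cells were cultured 6 months with increasing 5-FU, then kept at least 1 week drug-free. Transcripts were quantified by real-time RT-PCR on 20 ng cDNA with a Tris/KCl/MgCl2 platinum Taq master mix and ROX reference. Expression is reported relative to untreated parental Patu-T cells.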

Data set [11] is described as follows: Cytotoxicity against human Colo-357 cells expressing MRP5 assessed as cell killing at 10 uM after 48 hrs using propidium iodide staining by cytofluorometric analysis. It counts as functional, COLO357. In a few lines:
as §2

Data set [12] addresses T1, ATP-binding cassette sub-family C member 5 (Homo sapiens, UniProt O15440). The experiment in a line: Activity at MRP5 in human Colo-357 cells assessed as increase of drug efflux after 60 mins relative to wild type cells. It counts as ADME, cell-based. The following applies: colo357, 1 h. In a few lines:
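Transfected Colo-357 cells seeded in triplicate were preloaded 2 h with [14C]5-FU in energy-depletion medium (glucose-free, pyruvate-free, sodium azide). After two washes, medium was switched to ordinary drug-free growth medium, and medium radioactivity was sampled at time points over 60 min. Results are expressed as released radioactivity relative to radioactivity accumulated during loading.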

Data set [13] is described as follows: Cytotoxicity against human 5-FU-resistant Patu-T cells by crystal violet staining. In kind it is functional, cell-based. The following applies: PaTu 8988t. Put shortly:
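Patu-8988T subclones were selected with rising 5-FU over 6 months, then kept drug-free at least 1 week. Cells were plated at 5000–10,000/well, left 24 h, then drug-exposed. They were fixed in 4% paraformaldehyde, stained with 0.5% crystal violet in methanol, lysed in 1% SDS, and read at OD 570 nm against untreated cells (100%). At least five concentrations were tested in triplicate, and IC50 was obtained by sigmoidal nonlinear regression.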

Data set [14] can be described thus: Cytotoxicity against human Patu-02 cells assessed as increase of cell death at 100 uM after 48 hrs using propidium iodide staining by cytofluorometric analysis. In kind it is functional. Put shortly: as §3
Data set [15] deals with T1, ATP-binding cassette sub-family C member 5. The experiment in a line: Activity at MRP5 in human Colo-357 cells assessed as decrease of drug accumulation after 2 hrs relative to wild type cells. The note with it: colo357, 2 h. In kind it is ADME, cell-based. More on the design: scale not given: the % may be the effect or the level left. Put shortly: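 Stably transfected Colo-357 (pcDNA3.1/hygro-MRP5 vs empty vector, hygromycin B selected), subconfluent, seeded in triplicate, grown overnight, then incubated at 37°C with 7.6 M [14C]5-FU (0.4 Ci/ml, 52 mCi/mmol) for timed intervals. Washed with ice-cold PBS, lysed in 0.2% SDS, scintillation counted, normalised to protein.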

Data set [16] can be described thus: Cytotoxicity against human MRP5 knockdown Patu-02 cells assessed as increase of cell death at 100 uM after 48 hrs using propidium iodide staining by cytofluorometric analysis. In kind it is functional. In a few lines: as §3
Data set [17] in a line: Cytotoxicity against human Colo-357 cells expressing MRP5 assessed as cell killing at 1 uM after 48 hrs using propidium iodide staining by cytofluorometric analysis. In kind it is functional, COLO357. In a few lines:
as §2

Data set [18] is described as follows: Cytotoxicity against human MRP5 knockdown Patu-02 cells assessed as increase of cell death at 3.3 uM after 48 hrs using propidium iodide staining by cytofluorometric analysis. In kind it is functional. Put shortly: as §3
The nature of data set [19]: Cytotoxicity against human Colo-357 cells assessed as cell killing at 1 uM after 48 hrs using propidium iodide staining by cytofluorometric analysis. In kind it is functional, COLO357. Put shortly:
as §2

A short description of data set [20]: Cytotoxicity against human MRP5 knockdown Patu-02 cells assessed as increase of cell death at 10 uM after 48 hrs using propidium iodide staining by cytofluorometric analysis. It counts as functional. Put shortly:
as §3

Data set [21] concerns MRP5. Briefly: Induction of MRP5 expression in human MRP5 vector transfected Colo-357 cells by RT-PCR analysis relative to control. It counts as cell-based, COLO357. The note with it: Colo-357 cells transfected with human MRP5 vector, read-out: FC. Put shortly:
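Colo-357 cells were transfected with pcDNA3.1/hygro-MRP5 or empty vector, split after 48 h and selected in hygromycin B. MRP5 mRNA was measured by quantitative real-time RT-PCR (20 ng cDNA) relative to the vector-only clone.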

The nature of data set [22]: Cytotoxicity against human Colo-357 cells assessed as cell killing at 33 uM after 48 hrs using propidium iodide staining by cytofluorometric analysis. In kind it is functional, COLO357. In a few lines:
as §2

Data set [23] in a line: Induction of BCRP expression in human Patu-T cells after 6 months by RT-PCR analysis relative to control. It counts as ADME, cell-based. The following applies: patu 8988t, 4383 h. Put shortly: as §4
A further data set has as its system PaTu 8988t. The experiment in a line: Induction of thymidylate synthase expression in human Patu-T cells after 6 months by RT-PCR analysis relative to control. In kind it is functional, cell-based. In a few lines: as §4
The nature of data set [24]: Cytotoxicity against human Colo-357 cells assessed as cell killing at 3 uM after 48 hrs using propidium iodide staining by cytofluorometric analysis. In kind it is functional, COLO357. Put shortly: as §2
Data set [25] can be described thus: Cytotoxicity against human Colo-357 cells assessed as cell killing at 10 uM after 48 hrs using propidium iodide staining by cytofluorometric analysis. It counts as functional, COLO357. In a few lines:
as §2

The nature of data set [26]: Cytotoxicity against human MRP5 knockdown Patu-02 cells assessed as increase of cell death at 33 uM after 48 hrs using propidium iodide staining by cytofluorometric analysis. In kind it is functional. Put shortly:
as §3

The subject of a further data set is MRP4. The experiment in a line: Induction of MRP4 expression in human Patu-T cells after 6 months by RT-PCR analysis relative to control. The note with it: read-out: FC. In kind it is cell-based, PaTu 8988t. In a few lines: as §4
Data set [27] in a line: Cytotoxicity against human Patu-02 cells assessed as increase of cell death at 10 uM after 48 hrs using propidium iodide staining by cytofluorometric analysis. It counts as functional. In a few lines:
as §3

Data set [28] is described as follows: Cytotoxicity against human Colo-357 cells expressing MRP5 assessed as cell killing at 3 uM after 48 hrs using propidium iodide staining by cytofluorometric analysis. In kind it is functional, COLO357. In a few lines:
as §2

Data set [29] is described as follows: Cytotoxicity against human Colo-357 cells expressing MRP5 assessed as cell killing at 33 uM after 48 hrs using propidium iodide staining by cytofluorometric analysis. In kind it is functional, COLO357. Put shortly:
as §2

Calls of active or inactive are those of the source. No cut-off for these calls is given here.

T1 sequence (O15440 whole entry): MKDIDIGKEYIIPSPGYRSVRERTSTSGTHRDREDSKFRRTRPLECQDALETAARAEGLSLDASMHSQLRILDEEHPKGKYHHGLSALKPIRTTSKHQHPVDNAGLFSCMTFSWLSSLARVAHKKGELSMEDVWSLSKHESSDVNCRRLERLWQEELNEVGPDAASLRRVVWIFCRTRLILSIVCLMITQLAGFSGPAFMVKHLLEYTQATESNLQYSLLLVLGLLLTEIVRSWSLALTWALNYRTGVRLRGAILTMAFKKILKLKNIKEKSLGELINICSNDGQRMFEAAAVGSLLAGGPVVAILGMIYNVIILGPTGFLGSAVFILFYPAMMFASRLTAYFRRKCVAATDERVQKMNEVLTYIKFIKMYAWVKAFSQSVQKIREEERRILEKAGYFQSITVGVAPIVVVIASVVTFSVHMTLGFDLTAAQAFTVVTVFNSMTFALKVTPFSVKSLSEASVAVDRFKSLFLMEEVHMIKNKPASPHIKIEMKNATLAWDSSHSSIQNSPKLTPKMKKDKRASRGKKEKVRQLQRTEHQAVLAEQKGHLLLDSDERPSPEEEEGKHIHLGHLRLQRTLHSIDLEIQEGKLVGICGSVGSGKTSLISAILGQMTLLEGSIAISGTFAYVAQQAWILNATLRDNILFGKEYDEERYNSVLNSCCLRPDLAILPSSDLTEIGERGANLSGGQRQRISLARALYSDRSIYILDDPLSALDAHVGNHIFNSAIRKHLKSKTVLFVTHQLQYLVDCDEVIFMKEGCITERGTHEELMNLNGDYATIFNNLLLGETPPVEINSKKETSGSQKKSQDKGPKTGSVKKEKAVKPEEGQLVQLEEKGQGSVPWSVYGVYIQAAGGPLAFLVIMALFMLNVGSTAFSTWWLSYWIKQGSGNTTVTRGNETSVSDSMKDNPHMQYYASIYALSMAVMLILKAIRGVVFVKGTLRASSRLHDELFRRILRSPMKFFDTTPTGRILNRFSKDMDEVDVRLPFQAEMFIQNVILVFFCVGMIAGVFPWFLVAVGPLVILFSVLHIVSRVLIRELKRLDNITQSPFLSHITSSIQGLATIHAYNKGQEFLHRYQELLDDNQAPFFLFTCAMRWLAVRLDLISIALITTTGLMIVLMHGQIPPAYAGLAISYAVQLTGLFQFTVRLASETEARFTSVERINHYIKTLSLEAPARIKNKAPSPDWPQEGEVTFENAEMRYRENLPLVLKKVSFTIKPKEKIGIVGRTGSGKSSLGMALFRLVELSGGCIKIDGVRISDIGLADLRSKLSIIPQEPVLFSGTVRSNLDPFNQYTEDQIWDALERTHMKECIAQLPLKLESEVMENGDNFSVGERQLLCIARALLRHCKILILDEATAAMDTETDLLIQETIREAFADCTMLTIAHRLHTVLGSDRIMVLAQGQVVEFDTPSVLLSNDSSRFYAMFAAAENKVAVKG

Usually IC50 stands for the midpoint of a concentration-inhibition curve. On to `Sc1ncnc2nc[nH]c12` [MERCAPTOPURINE ANHYDROUS], for which the IC50 worked out at 11100 nM in [1]; 2630 nM in [2]; 6390 nM in data set [3]; 4060 nM in the data set with DAN-G; 9690 nM in data set [4]; 2450 nM in [5]. Also, the IC50 in [6] came to 4090 nM; in data set [7] it was 6120 nM.

In the case of `Nc1nc2[nH]cnc2c(=S)[nH]1` [THIOGUANINE], the IC50 in [1] amounted to 2210 nM; in data set [2], 1280 nM; in data set [3], 8310 nM; in the data set with DAN-G, 4320 nM; in data set [4] it was 2260 nM; in data set [5], 2800 nM. Also, the values for the IC50 in data set [6] and in data set [7] were 3430 nM and 2090 nM, respectively.

Regarding `Nc1ccn([C@@H]2O[C@H](CO)[C@@H](O)C2(F)F)c(=O)n1` [GEMCITABINE], the 50% inhibitory concentration (IC50) in data set [1] was found to be 3.2 nM; in data set [2], 1.5 nM; in data set [3] it was 1 nM; in the data set with DAN-G, 3.4 nM; in data set [4], 3.4 nM; in [5], 4 nM. Moreover, the 50% inhibitory concentration (IC50) came out at 2.8 nM in [6] and 0.36 nM in data set [7].

In the case of `O=c1[nH]cc(F)c(=O)[nH]1` [FLUOROURACIL], the outcome in the data set with COLO357 and in the data set with PaTu 8988t was inactive. Moreover, the Activity is reported as 63% in [8]; 10% in data set [9]; 39.1% in data set [11]; 66% in data set [14]; 59.2% in [15]; 94% in data set [16]. Further, the Activity is reported as 16.4% in data set [17]; 36% in data set [18]; 26.4% in data set [19]; 53% in data set [20]; 53% in data set [22]; “Not Active” in [23]. The Activity in data set [24] is recorded as 45.4%; in data set [25] it was 54.6%; in [26] it was 80%; in [27], 27%; in data set [28] it was 31.2%; in data set [29], 44.9%. Further, the fold induction at 4383 h came to 2.4 with MRP5 [10] and 2.5 with MRP4. For the same compound, in data set [12], the “fold change (FC)” value is given as 2.1. The concentration for half-maximal inhibition (IC50) in data set [13] amounted to 33200 nM; in [1], 2930 nM; in data set [2], 330 nM; in data set [3], 3940 nM; with DAN-G it was 4380 nM; in [4], 3950 nM. Also, the half-inhibitory concentration (IC50) in data set [5] worked out at 2970 nM; in data set [6], 2080 nM; in data set [7], 2050 nM. Besides, the fold induction in the data set on MRP5 [21] was found to be 4.3.
